Source: ChEMBL document CHEMBL1124898, “Novel agents effective against solid tumors: the diarylsulfonylureas. Synthesis, activities, and analysis of quantitative structure-activity relationships” (J Med Chem, 1990)
Converted amounts (≈) assume the structure as drawn.

Legend:
X5563 [1] = assay: Antitumor activity in vivo expressed as percent of inhibition in X5563-plasma cell myeloma cell line; 60-79 % inhibition; type: functional, Mus musculus
Summary of the method: (§1)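 Tumor fragments (about 1–2 mm) implanted sc via trochar into a subaxillary site of syngeneic mice (C3H, C57BL/6, Balb/C or DBA/2) or Holtz rats. Groups were 7–10 randomized animals. Compound was suspended in 2.5% Emulphor in 0.9% saline and given orally by gavage or ip, usually from the day after implantation. Tumor volume versus untreated controls was measured one day after the final dose and reported as % inhibition. Scoring bands: +++ 95–100%, ++ 80–94%.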

CCRF-CEM = assay: Concentration required to inhibit growth of CCRF-CEM cells in culture for 72 hr to 50% of control growth; type: functional, cell-based; details: Homo sapiens
[2] = Antitumor activity in vivo against the 6C3HED lymphosarcoma, dosed for 8 days at 300 mg/kg; details: Mus musculus, 192 h
Rattus norvegicus [3] = assay: Hypoglycemic activity expressed as (Maximum reduction in blood glucose in mg/dL relative to predosing glucose level)/(time in hours at which maximum reduction occurred); type: functional
Summary of the method: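 Fed male Sprague-Dawley rats (175–200 g), four per compound, received a single oral gavage dose of 200 mg/kg suspended in 5% acacia. Tail blood was sampled before dosing and at 1, 2, 3 and 5 h, and glucose was measured by glucose oxidase/peroxidase colorimetry. Each rat served as its own control. Value = maximum fall from predose glucose (mg/dL) divided by the hour at which that maximum occurred.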

[4] = tested on: Lewis lung carcinoma cell line; assay: Antitumor activity in vivo expressed as percent of inhibition in Lewis-lung carcinoma cell line; type: functional, Mus musculus; summary of the method: as §1
P388 [5] = assay: Antitumor activity in vivo and the activity was determined as percent increase in life span determined against P388-lymphocytic leukemia tumor cell lines; 50-99 %; type: functional, Mus musculus
Summary of the method: (§2)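 The ascites tumor inoculum of 1 × 10^6 cells was given ip to DBA/2 mice, and treatment started the next day. Compound was suspended in 2.5% Emulphor in 0.9% saline. Groups had 7–10 animals. %ILS = (MDD treated − MDD control)/MDD control × 100. Deaths before the control median day of death were counted as toxic. Values are optimal from at least two experiments.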

Colon 26 [6] = assay: Antitumor activity in vivo expressed as percent of inhibition in C-26-colon carcinoma cell line; 95-100% inhibition; type: functional, Mus musculus; summary of the method: as §1
C3H [7] = assay: Antitumor activity in vivo expressed as percent of inhibition in C3H-mammary adenocarcinoma cell line; 95-100% inhibition; type: functional, Mus musculus; summary of the method: as §1
B16 [8] = assay: Antitumor activity in vivo expressed as percent of inhibition in B-16-melanoma (solid) cell line; type: functional, Mus musculus; summary of the method: as §1
6C3HED [9] = assay: Antitumor activity in vivo expressed as percent of inhibition in 6C3HED-lymphosarcoma tumor cell line; 95-100% inhibition; type: functional, Mus musculus; summary of the method: as §1
M109 = assay: Antitumor activity in vivo expressed as percent of inhibition in Madison-lung carcinoma cell line; 80-94% inhibition; type: functional, Mus musculus; summary of the method: as §1
CA-755 [10] = assay: Antitumor activity in vivo expressed as percent of inhibition in CA-755-mammary adenocarcinoma tumor cell line; 95-100% inhibition; type: functional, Mus musculus; summary of the method: as §1
M-5 (Mus musculus) [11] = assay: Antitumor activity in vivo expressed as percent of inhibition in M-5-ovarian carcinoma cell line; 95-100% inhibition
[12] = Antitumor activity in vivo against the 6C3HED lymphosarcoma dosed for 8 days at 100 mg/kg; details: Mus musculus, 192 h
[13] = Antitumor activity in vivo against the 6C3HED lymphosarcoma dosed for 8 days at 150 mg/kg; details: Mus musculus, 192 h
[14] = Antitumor activity in vivo against the 6C3HED lymphosarcoma dosed for 10 days at 300 mg/kg (intraperitoneal dosing for 8 days); type: functional; details: Mus musculus, ip; summary of the method: as §1
[15] = Antitumor activity in vivo against the 6C3HED lymphosarcoma dosed for 10 days at 275 mg/kg; type: functional; details: Mus musculus, 192 h, in the assay text read “8 days” for “10 days”; summary of the method: as §1
[16] = Antitumor activity in vivo against the 6C3HED lymphosarcoma dosed for 10 days at 1600 mg/kg (intraperitoneal dosing for 8 days); type: functional; details: Mus musculus, ip
Summary of the method: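 Solid tumor fragments of about 1–2 mm were implanted sc by trochar into the subaxillary site of syngeneic mice. Treatment began the day after implantation. Compound was suspended in 2.5% Emulphor in 0.9% saline and given ip. Groups had 7–10 randomized animals. Percent inhibition of growth was scored from tumor volume versus controls one day after the final dose.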

L1210 = assay: Antitumor activity in vivo and the activity was determined as percent increase in life span determined against L1210V-lymphocytic leukemia tumor cell lines; type: functional, Mus musculus; summary of the method: as §2
M-5 (Mus musculus) [17] = assay: Antitumor activity in vivo expressed as percent of inhibition in M-5-ovarian carcinoma cell line
CA-755 [18] = assay: Antitumor activity in vivo expressed as percent of inhibition in CA-755-mammary adenocarcinoma tumor cell line; type: functional, Mus musculus; summary of the method: as §1
Colon 26 [19] = assay: Antitumor activity in vivo expressed as percent of inhibition in C-26-colon carcinoma cell line; type: functional, Mus musculus; summary of the method: as §1
X5563 [20] = assay: Antitumor activity in vivo expressed as percent of inhibition in X5563-plasma cell myeloma cell line; type: functional, Mus musculus; summary of the method: as §1
C3H [21] = assay: Antitumor activity in vivo expressed as percent of inhibition in C3H-mammary adenocarcinoma cell line; type: functional, Mus musculus; summary of the method: as §1
B16 [22] = assay: Antitumor activity in vivo expressed as percent of inhibition in B-16-melanoma […] cell line; type: functional, Mus musculus; summary of the method: as §1
P388 [23] = assay: Antitumor activity in vivo and the activity was determined as percent increase in life span determined against P388-lymphocytic leukemia tumor cell lines; type: functional, Mus musculus; summary of the method: as §2
Rattus norvegicus [24] = assay: Antitumor activity in vivo expressed as percent of inhibition in Yoshida-sarcoma (rat) cell line; type: functional; summary of the method: as §1
6C3HED [25] = assay: Antitumor activity in vivo expressed as percent of inhibition in 6C3HED-lymphosarcoma tumor cell line; type: functional, Mus musculus; summary of the method: as §1
P1534J = assay: Antitumor activity in vivo expressed as percent of inhibition in P1534J-lymphatic leukemia cell line; type: functional, Mus musculus
[26] = Antitumor activity in vivo against the 6C3HED lymphosarcoma dosed for 10 days at 150 mg/kg; type: functional; details: Mus musculus, 192 h, in the assay text read “dosed for 8 days” for “dosed for 10 days”; summary of the method: as §1
[27] = Antitumor activity in vivo against the 6C3HED lymphosarcoma dosed for 10 days at 600 mg/kg; type: functional; details: Mus musculus, 192 h, in the assay text read “dosed for 8 days” for “dosed for 10 days”; summary of the method: as §1

Work on O=C(Nc1ccc(Cl)cc1)NS(=O)(=O)c1ccc2c(c1)CCC2 [SULOFENUR] yielded an Inhibition (X5563 [1]) of 79%, an IC50 (CCRF-CEM) of 11.2 µg/mL (≈ 31.9 µM) and an inhibition in vivo at 300 mg/kg [2] of 100%. The Ratio (Rattus norvegicus [3]) was 0, the Inhibition [4] was under 60% and the Increase in life-span (P388 [5]) was 99%. The Inhibition (Colon 26 [6]) was 100%, the Inhibition (C3H [7]) was 100% and the Inhibition (B16 [8]) was under 60%. It also gave an Inhibition (6C3HED [9]) of 100%, an Inhibition (M109) of 94% and an Inhibition (CA-755 [10]) of 100%. It also gave an Inhibition (M-5 (Mus musculus) [11]) of 100%.

Work on O=C(Nc1ccc(Cl)cc1)NS(=O)(=O)c1ccc(Cl)cc1 yielded an IC50 (CCRF-CEM) of 19.3 µg/mL (≈ 55.9 µM) and an inhibition in vivo at 100 mg/kg [12] of 100%.

For Cc1ccc(S(=O)(=O)NC(=O)Nc2ccc(Br)cc2)cc1, the IC50 (CCRF-CEM) was 8.2 µg/mL (≈ 22.2 µM) and the inhibition in vivo at 150 mg/kg [13] was 100%.

Compound COc1ccc(S(=O)(=O)NC(=O)Nc2ccc(Cl)cc2)cc1 has an IC50 (CCRF-CEM) of 12.6 µg/mL (≈ 37 µM) and an inhibition in vivo at 150 mg/kg [13] of 100%.

O=C(NC(=O)c1ccccc1)Nc1ccc(Cl)cc1 gave an IC50 (CCRF-CEM) of over 20 µg/mL, an inhibition in vivo at 300 mg/kg [2] of 7% and an inhibition in vivo at 300 mg/kg [14] of 0%.

O=C(Nc1ccc(Cl)cc1)NS(=O)(=O)c1ccc2ccccc2c1 gave an IC50 (CCRF-CEM) of 11.2 µg/mL (≈ 31 µM), an inhibition in vivo at 300 mg/kg [2] of 100% and a Ratio (Rattus norvegicus [3]) of 0.

Cc1ccc(S(=O)(=O)NC(=O)Nc2ccccc2)cc1 gave an IC50 (CCRF-CEM) of over 20 µg/mL and an inhibition in vivo at 275 mg/kg [15] of 44%.

In the case of O=C(Nc1ccc(Cl)cc1)NS(=O)(=O)c1ccc(Cl)c(Cl)c1, the IC50 (CCRF-CEM) is reported as 14.2 µg/mL (≈ 37.4 µM) and the inhibition in vivo at 150 mg/kg [13] is reported as 100%.

Compound O=C(NC(=O)c1c(F)cccc1F)Nc1ccc(Cl)cc1 [DIFLUBENZURON] has an IC50 (CCRF-CEM) of over 20 µg/mL, an inhibition in vivo at 300 mg/kg [2] of 6% and an inhibition in vivo at 1600 mg/kg [16] of 33%.

With Cc1ccc(S(=O)(=O)NC(=O)Nc2ccc(Cl)cc2)cc1 [LY-181984] the Increase in life-span (L1210) was under 50%, the Inhibition (M-5 (Mus musculus) [17]) was 100% and the Inhibition (CA-755 [18]) was 100%. The IC50 (CCRF-CEM) was 8.9 µg/mL (≈ 27.4 µM), the inhibition in vivo at 300 mg/kg [2] was 100% and the Inhibition [4] was under 60%. For the same compound, the Inhibition (Colon 26 [19]) was 94%, the Inhibition (X5563 [20]) was 94% and the Inhibition (C3H [21]) was 94%. It also gave an Inhibition (B16 [22]) of 79%, an Increase in life-span (P388 [23]) of under 50% and an Inhibition (Rattus norvegicus [24]) of 79%. The Inhibition (6C3HED [25]) was 100% and the Inhibition (P1534J) was 100%.

O=C(Nc1ccc(Br)cc1)NS(=O)(=O)c1ccc(Br)cc1 showed an IC50 (CCRF-CEM) of 14.1 µg/mL (≈ 32.5 µM) and an inhibition in vivo at 150 mg/kg [13] of 100%.

O=C(Nc1ccc(C(F)(F)F)cc1)NS(=O)(=O)c1ccc(Cl)cc1 showed an inhibition in vivo at 150 mg/kg [26] of 94%, an IC50 (CCRF-CEM) of 5.8 µg/mL (≈ 15.3 µM) and a Ratio (Rattus norvegicus [3]) of 0.

Compound Cc1ccc(S(=O)(=O)NC(=O)Nc2cc(Cl)c(Cl)c(Cl)c2)cc1 has an IC50 (CCRF-CEM) of over 20 µg/mL, an inhibition in vivo at 300 mg/kg [2] of 44% and a Ratio (Rattus norvegicus [3]) of 0.

CCc1ccc(S(=O)(=O)NC(=O)Nc2ccc(Cl)cc2)cc1 showed an IC50 (CCRF-CEM) of 7.5 µg/mL (≈ 22.1 µM) and an inhibition in vivo at 150 mg/kg [13] of 100%.

In the case of O=C(Nc1ccc(Cl)cc1)NS(=O)(=O)c1ccccc1, the IC50 (CCRF-CEM) is reported as 3.8 µg/mL (≈ 12.2 µM) and the inhibition in vivo at 150 mg/kg [13] is reported as 100%.

For CCCCNC(=O)NS(=O)(=O)c1ccc(C)cc1 [TOLBUTAMIDE], the inhibition in vivo at 600 mg/kg [27] was 45%.

Compound COc1ccc(S(=O)(=O)NC(=O)Nc2ccc(C(F)(F)F)cc2)cc1 has an IC50 (CCRF-CEM) of 8 µg/mL (≈ 21.4 µM) and an inhibition in vivo at 150 mg/kg [13] of 100%.

Cc1ccccc1S(=O)(=O)NC(=O)Nc1ccc(C(F)(F)F)cc1 showed an inhibition in vivo at 150 mg/kg [26] of 67% and an IC50 (CCRF-CEM) of 13.7 µg/mL (≈ 38.2 µM).

Compound COC(=O)c1ccc(S(=O)(=O)NC(=O)Nc2ccc(C(F)(F)F)cc2)cc1 has an inhibition in vivo at 150 mg/kg [26] of 0% and an IC50 (CCRF-CEM) of 2.6 µg/mL (≈ 6.46 µM).

For O=C(Nc1ccc(Cl)c(Cl)c1)NS(=O)(=O)c1ccccc1, the IC50 (CCRF-CEM) was 1.5 µg/mL (≈ 4.35 µM) and the inhibition in vivo at 150 mg/kg [13] was 100%.

Cc1cccc(S(=O)(=O)NC(=O)Nc2ccc(Cl)cc2)c1 showed an IC50 (CCRF-CEM) of 4.3 µg/mL (≈ 13.2 µM) and an inhibition in vivo at 150 mg/kg [13] of 100%.
